# Activity calls are given as the source filed them.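 Rule for the calls, unless noted: active = NADPH fluorescence slope more negative than the mean of all samples by about 3 SD, 99.7% confidence; inactive = the rest.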
# How the values were obtained:
# [1] = inhibitors of TNFa-induced NFkB p65 translocation, primary screen, imaging, HUVEC, MLSMR starter and 10KST1 sets (AID 438;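 active = inhibition above 20% together with a positive visual image hit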;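 note: compound added about 3h40 before a 20 min TNFalpha stimulation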;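 for inhibition: signal is the nuclear over cytoplasmic p65 intensity ratio per well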); conditions: HUVEC TNFa-induced p65 nuclear translocation; cell count: measured here: nuclei count (cytotoxicity indicator), at 2.08 µM; inhibition: at 2 µM, stronger effect = higher value, 0% TNFa-plus-vehicle, 100% no-TNFa wells
# [2] = reduction of polyQ htt aggregates in cells – imaging, exon1htt(103Q)mCFP cells, high-content imaging, primary screen (AID 483;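 active = visual image review flags a hit and inhibition of aggregation exceeds 20%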;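 note: compound exposure lasted 3 days before fixation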;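 for nuclei count: percent of the per-plate median nuclei count of sample wells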); conditions: exon1htt(103Q)mCFP cell line, aggregate imaging, at 2 µM; inhibition of aggregation: stronger effect = higher value; nuclei count: measured here: cell count, toxicity
# [3] = endothelial E-selectin expression blockers – imaging, HUVEC, immunofluorescence, MLSMR starter and 10KST1 sets, primary screen (AID 487;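 active = visually confirmed hit in the image check and inhibition above 20%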;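 for inhibition: signal is fraction of cell area covered by stained E-selectin grains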;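 for nuclei count: 100% = median nuclei count of all wells on the same plate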); conditions: HUVEC TNFalpha-induced E-selectin immunofluorescence imaging, at 2 µM; inhibition: stronger effect = higher value; nuclei count: measured here: cell number, toxicity
# [4] = molecular target: Voltage-gated potassium channel subunit beta-2 (Rattus norvegicus) (UniProt P62483); assay: inhibitors of rat Kvbeta2 reductase activity – biochemical, NADPH fluorescence, primary screen (AID 622;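 active = fluorescence slope higher than the sample average by over 3 SD, cut at about -0.22 in these data, passing the limit was not always enough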;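 note: slope of raw intensity against log time taken from 70 to 1610 s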); conditions: recombinant KvBeta, 4-cyanobenzaldehyde reduction, at 10 µM, stronger effect = higher value
# Voltage-gated potassium channel subunit beta-2 (Rattus norvegicus), sequence (P62483 whole entry, looked up): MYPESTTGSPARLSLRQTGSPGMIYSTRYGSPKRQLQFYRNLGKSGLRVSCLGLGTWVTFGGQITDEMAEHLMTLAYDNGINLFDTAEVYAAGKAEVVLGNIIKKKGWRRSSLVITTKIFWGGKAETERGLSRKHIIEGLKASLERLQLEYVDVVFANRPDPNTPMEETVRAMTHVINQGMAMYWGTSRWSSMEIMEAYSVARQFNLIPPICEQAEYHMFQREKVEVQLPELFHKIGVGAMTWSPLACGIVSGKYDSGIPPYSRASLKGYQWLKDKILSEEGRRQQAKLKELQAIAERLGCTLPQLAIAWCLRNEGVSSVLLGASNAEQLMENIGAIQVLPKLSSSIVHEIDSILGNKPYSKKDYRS
# [5] = molecular target: Voltage-gated potassium channel subunit beta-2 (Rattus norvegicus) (UniProt P62483); assay: enhancers of rat Kvbeta2 NADPH turnover – biochemical, NADPH fluorescence, primary screen (AID 623); conditions: Recombinant KvBeta, NADPH fluorescence decrease slope, 10 min; at 10 µM; stronger effect = lower value;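 note: fluorescence intensity change per second fitted from 20 to 320 s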
# [6] = molecular target: Alpha-2C adrenergic receptor (Homo sapiens) (UniProt P18825); assay: compounds altering alpha2C-coupled GIRK flux – cell-based, HEK293 alpha2C/GIRK1/2, thallium flux, primary screen (AID 624;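 active = fluorescence slope after compound addition differing from the mean of all screened samples at 99.7% confidence, in either direction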;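 note: slope of fluorescence ratio to pre-addition baseline per second over 15 to 24 s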); conditions: thallium flux BTC fluorescence, at 10 µM, actives lie on both sides
# Alpha-2C adrenergic receptor (Homo sapiens), sequence (P18825 whole entry, looked up): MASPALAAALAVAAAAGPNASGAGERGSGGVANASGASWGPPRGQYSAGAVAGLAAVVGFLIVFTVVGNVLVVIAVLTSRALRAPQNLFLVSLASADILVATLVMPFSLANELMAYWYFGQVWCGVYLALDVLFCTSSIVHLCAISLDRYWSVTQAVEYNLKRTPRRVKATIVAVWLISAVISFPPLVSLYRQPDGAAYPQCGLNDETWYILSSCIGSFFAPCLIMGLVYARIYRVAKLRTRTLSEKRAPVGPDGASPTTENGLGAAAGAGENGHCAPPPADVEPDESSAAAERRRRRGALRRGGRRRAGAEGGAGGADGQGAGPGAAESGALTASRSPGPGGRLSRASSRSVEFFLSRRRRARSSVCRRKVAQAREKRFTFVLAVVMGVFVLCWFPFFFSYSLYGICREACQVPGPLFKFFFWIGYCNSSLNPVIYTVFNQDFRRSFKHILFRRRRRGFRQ
# [7] = blockers of RIG-like receptor reporter activation – cell-based, Sendai virus stimulus, luciferase, 10K MLSCN set, TLR/RLR signaling modifier project, primary screen (AID 602276;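 active = inhibition at or above 50% at 10 µM; inactive = inhibition below 50%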;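 note: firefly luciferase from ISG56 promoter only with Renilla not read in this screen; 0% = Sendai virus plus DMSO and 100% = medium plus DMSO without virus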); conditions: HEK293 RL24 IRF3 luciferase reporter, at 10 µM, stronger effect = higher value
# [8] = TLR3 IRF3 reporter activation blockers – cell-based, poly I:C stimulus, luciferase, 10K MLSCN set, primary screen (AID 602277;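 active = inhibition of the reporter signal at or above 50%; inactive = inhibition below 50%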); conditions: HEK293-TLR3 RL24 IRF3 luciferase reporter, at 10 µM, stronger effect = higher value
# [9] = inhibitors of larval lipid processing in zebrafish, primary screen, whole organism, PED6 fluorescence, gall bladder and intestine (AID 686;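 active = a full or partial loss of lipid-probe fluorescence in the fish gall bladder, intestine or both, judged by eye; inactive = no fluorescence loss, or compound toxic to the fish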;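 note: larvae 5 to 7 days old with five fish per well; signal comes from phospholipase A2 cleavage of quenched PED6 carried via bile; overnight exposure to compound and PED6 before scoring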); conditions: Zebrafish larvae PED6 lipid processing, fluorescence scoring; screened at 20 µM (by protocol)
# Outline: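 Doses: 20 µM single dose. Test system: live zebrafish larvae aged 5-7 days, whole organism. Quantity: five larvae per well. Measured by: By-eye fluorescence microscopy. Reagent: ingested quenched lipid PED6 at 100 nM. Read-out: visual per-well fluorescence inhibition score. Times: overnight exposure of larvae to compound plus PED6.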
Structure (SMILES),cell count [1],inhibition [1],inhibition of aggregation [2],nuclei count [2] [%],inhibition [3],nuclei count [3] [%],fluorescence slope [4],NADPH fluorescence slope [5],slope [6],inhibition [7],inhibition [8],outcome [9]
CCOC(=O)Cn1c(CN2CCOCC2)nc2c1c(=O)[nH]c(=O)n2C,507,-1% (inactive),-19.1% (inactive),102,-6% (inactive),118,-0.601 (inactive),-4.7e-05 (inactive),0.00569 (inactive),15.2% (inactive),27.7% (inactive),
CC1CCC(NC(=O)C2CCN(c3cnccn3)CC2)CC1 (stereo not given),579,-52% (inactive),-0.6% (inactive),102,-108% (inactive),116,-0.575 (inactive),-6.7e-05 (inactive),0.00693 (inactive),-0.638% (inactive),-2.17% (inactive),
c1cc2c(cc1C1CCCN1)OCCCO2 (stereo not given),411,-7.9% (inactive),-16.6% (inactive),116,-44% (inactive),116,-0.418 (inactive),1.8e-05 (inactive),0.00434 (inactive),-9.84% (inactive),-8.78% (inactive),inactive
COc1cc(SC)ccc1C(=O)Nc1ccccc1C#N,417,3.9% (inactive),-95.3% (inactive),2.1,-147% (inactive),111,-0.449 (inactive),-1.3e-05 (inactive),0.00527 (inactive),-42.4% (inactive),-61.5% (inactive),inactive
Cc1cc(=O)[nH]c(S/C=C/c2ccccc2)n1,427,-1.8% (inactive),-8.6% (inactive),103,1.2% (inactive),80.7,-0.603 (inactive),-2e-05 (inactive),0.00593 (inactive),-28.9% (inactive),-89.2% (inactive),
COCCCn1c(=N)c(C(=O)NCC2CCCO2)cc2c(=O)n3cccc(C)c3nc21 (stereo not given),587,-8.8% (inactive),-3.1% (inactive),78.6,28.1% (inactive),67.6,-0.0296 (active),-1.3e-05 (inactive),0.00471 (inactive),11.6% (inactive),21% (inactive),inactive
CSc1cccc(NC(=O)CN(C)S(=O)(=O)c2ccccc2)c1,407,4.6% (inactive),-0.4% (inactive),103,-183% (inactive),111,-0.406 (inactive),-3.2e-05 (inactive),0.00611 (inactive),6.98% (inactive),-6.52% (inactive),
Cn1cnnc1Sc1nc2c(c(=O)n(C)c(=O)n2C)n1Cc1ccccc1Cl,376,7.7% (inactive),-1.6% (inactive),106,-73.3% (inactive),123,-0.426 (inactive),-3.9e-05 (inactive),0.005 (inactive),15.5% (inactive),21.9% (inactive),inactive
Cc1ccc2nc(C3CCN(CC(=O)N4CCCCCC4)CC3)[nH]c2c1,579,-13.8% (inactive),2.2% (inactive),101,-39.2% (inactive),111,-0.453 (inactive),-5.8e-05 (inactive),0.00562 (inactive),8.23% (inactive),13.7% (inactive),active; weak signal in gallbladder and intestine
Cc1ccc(S(=O)(=O)NCC(=O)OCC(=O)Nc2ncc(Cl)cc2Cl)cc1,412,-0.4% (inactive),-19.2% (inactive),115,-42.3% (inactive),114,-0.465 (inactive),-4.6e-05 (inactive),0.00472 (inactive),17.2% (inactive),25.7% (inactive),inactive
O=C(O)C(c1ccccc1)N1CCCC1 (stereo not given),643,3.4% (inactive),-1.7% (inactive),108,-110% (inactive),104,-0.291 (inactive),-6.9e-06 (inactive),0.00482 (inactive),13% (inactive),8.7% (inactive),inactive
COCCN(CCOC)C(=O)CCn1c(=O)oc2ccccc21,589,3.3% (inactive),2.1% (inactive),107,37.7% (inactive),100,-0.462 (inactive),-5.7e-05 (inactive),0.00623 (inactive),17.5% (inactive),8.78% (inactive),inactive
CC1(C)C(c2cccs2)=[N+]([O-])C2(CCCCC/C2=N\O)N1O (stereo not given),423,0.5% (inactive),5.7% (inactive),91.7,-97.1% (inactive),112,-0.46 (inactive),-4.9e-05 (inactive),0.00609 (inactive),15.7% (inactive),15.3% (inactive),inactive
O=C(O)COc1cccc(NC(=O)C2CCCO2)c1 (stereo not given),308,-7% (inactive),0.8% (inactive),97.2,-14.3% (inactive),90,-0.471 (inactive),1.1e-05 (inactive),0.00558 (inactive),-6.85% (inactive),-4.06% (inactive),inactive
C=CCN(CC=C)C(=O)Nc1cc(Cl)ccc1OC,373,0.5% (inactive),-7.2% (inactive),103,-87.7% (inactive),111,-0.402 (inactive),-3.2e-05 (inactive),0.0044 (inactive),4.56% (inactive),-3.97% (inactive),inactive
COc1ccccc1N1CCN(C(=O)CSc2nc3ncnc(N)c3[nH]2)CC1,467,-8.8% (inactive),-0.2% (inactive),110,-144% (inactive),162,-0.52 (inactive),7.1e-06 (inactive),0.00625 (inactive),16% (inactive),23.6% (inactive),
Cc1nn(-c2ccccc2)c2[nH]c(C(F)(F)F)cc(=O)c12,364,0.7% (inactive),17.9% (inactive),103,-10.5% (inactive),97.8,-0.411 (inactive),-4.4e-05 (inactive),0.00725 (inactive),5.93% (inactive),-1.53% (inactive),inactive
CCOc1cc2oc(=O)c3c(c2cc1Cl)CCC3,400,-2.6% (inactive),5.2% (inactive),104,-24.1% (inactive),106,-0.482 (inactive),1.7e-05 (inactive),0.00626 (inactive),-5.28% (inactive),-30.2% (inactive),
Cc1onc(-c2c(F)cccc2Cl)c1C(=O)Nc1nc2c(s1)CCCC2,250,5.1% (inactive),14.6% (inactive),101,38.1% (inactive),77.9,-0.467 (inactive),-9.4e-06 (inactive),0.00615 (inactive),-235% (inactive),99.1% (active),inactive
COc1cc(-c2nc(S(=O)(=O)c3ccc(C)cc3)c(N(C)C)o2)cc(OC)c1OC,432,-6.3% (inactive),-5.1% (inactive),105,-57% (inactive),108,-0.386 (inactive),-9.2e-05 (inactive),0.00686 (inactive),-11.7% (inactive),-7.3% (inactive),inactive
COc1ccc(CCN2C(=O)CC(N3CCN(S(=O)(=O)c4ccccc4)CC3)C2=O)cc1 (stereo not given),666,11.3% (inactive),19.5% (inactive),106,69.9% (active),110,-0.483 (inactive),-8.5e-06 (inactive),0.0045 (inactive),11.6% (inactive),6.07% (inactive),inactive
Cc1onc(-c2ccccc2)c1C(=O)NCc1cccnc1,272,-15.4% (inactive),-24.1% (inactive),120,-22.8% (inactive),112,-0.385 (inactive),-6.1e-05 (inactive),0.00521 (inactive),6.6% (inactive),8.85% (inactive),inactive
Cc1cc(C(=O)N2CCCc3ccccc32)no1,312,-4.5% (inactive),13% (inactive),77.3,-10.5% (inactive),89.2,-0.39 (inactive),-4.1e-06 (inactive),0.00507 (inactive),-8.74% (inactive),-14.5% (inactive),inactive
COC(=O)CCN(C(=O)c1ccc2c(c1)OCO2)c1ccccn1,730,2.9% (inactive),-10.6% (inactive),98.2,-0.1% (inactive),89.7,-0.4 (inactive),-4.5e-06 (inactive),0.00511 (inactive),17.3% (inactive),18% (inactive),inactive
O=C(O)CSc1ncn[nH]1,718,-14.4% (inactive),22.9% (inactive),98.3,-28.2% (inactive),112,-0.454 (inactive),-4.4e-05 (inactive),0.00435 (inactive),15.3% (inactive),12.4% (inactive),inactive
O=C(CSc1ccccc1C(=O)NCCCN1CCCC1=O)NCc1ccco1,463,3.8% (inactive),-6.6% (inactive),98.6,-81.8% (inactive),118,-0.358 (inactive),-4.3e-05 (inactive),0.00452 (inactive),11.7% (inactive),12.7% (inactive),inactive
O=C(CSc1nnc(-c2ccco2)n1CC1CCCO1)NC1CCCC1 (stereo not given),336,-6.2% (inactive),10.7% (inactive),101,-15.3% (inactive),121,-0.361 (inactive),-5.1e-05 (inactive),0.00445 (inactive),7.82% (inactive),4.4% (inactive),inactive
O=C(CSc1ncn[nH]1)NC1CC2CCC1C2 (stereo not given),264,-16.8% (inactive),17% (inactive),80.8,56.4% (inactive),53,-0.448 (inactive),-3.5e-05 (inactive),0.00492 (inactive),2.17% (inactive),7.86% (inactive),inactive

# Reference: PubChem BioAssay
